Tests used:
[1] = target: T1, tissue non-specific alkaline phosphatase (TNAP) (Homo sapiens, UniProt P05186); assay: Alkaline phosphatase inhibition, spectrophotometric p-NPP assay; format: biochemical; details: for Ki: read-out: Ki ± SEM TNAP, pH 9.5, p-NPP substrate, SEM of 3 experiments
T1 sequence (P05186 18-524): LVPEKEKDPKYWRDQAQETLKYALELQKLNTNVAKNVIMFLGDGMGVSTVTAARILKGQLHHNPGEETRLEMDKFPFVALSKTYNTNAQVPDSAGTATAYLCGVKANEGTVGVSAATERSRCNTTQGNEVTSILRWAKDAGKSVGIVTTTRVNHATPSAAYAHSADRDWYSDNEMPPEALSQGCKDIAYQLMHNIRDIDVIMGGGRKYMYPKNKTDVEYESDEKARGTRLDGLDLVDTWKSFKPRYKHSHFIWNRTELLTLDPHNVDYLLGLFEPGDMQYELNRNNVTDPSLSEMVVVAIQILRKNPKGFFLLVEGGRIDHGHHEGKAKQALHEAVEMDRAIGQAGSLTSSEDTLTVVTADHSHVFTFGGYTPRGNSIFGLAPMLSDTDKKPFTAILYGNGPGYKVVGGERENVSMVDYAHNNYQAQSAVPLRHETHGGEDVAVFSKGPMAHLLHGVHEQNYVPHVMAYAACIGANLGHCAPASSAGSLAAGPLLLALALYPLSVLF
In short: (§1)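 Commercial enzyme (calf-intestinal CIAP; TNAP) diluted in pH 9.5 buffer of 50 mM Tris–HCl, 5 mM MgCl2, 0.1 mM ZnCl2 and 50% glycerol. Test compound was preincubated with enzyme in glycerol-free buffer at 37 °C for 10 min. 0.5 mM p-NPP solution was added, incubated 30 min, and p-nitrophenolate read at 405 nm. Screen at 0.1 mM used levamisole (TNAP) or L-phenylalanine (CIAP) as standards. Ki came from 3-fold serial dilutions, run in triplicate.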

vero cells = assay: Cytotoxicity by sulforhodamine B; format: cell-based; details: for Percent inhibition ± SEM at 10 μM on vero cells: up to 48 h
In short: (§2)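 HeLa or vero cells were grown in RPMI-1640 with 2 mM L-glutamine, penicillin/streptomycin and 10% FBS at 37 °C, 5% CO2. Cells were seeded at 10^4 per well for 24 h, then exposed to 10, 1 or 0.1 μM test compound for up to 48 h, with vincristine and medium controls. Cells were fixed with cold TCA for 1 h and stained 30 min with 0.4% SRB in 1% acetic acid. Dye was solubilised in 10 mM Tris base and read at 490 nm minus 630 nm. Three experiments were run, each in triplicate.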

HeLa cells = assay: Cytotoxicity by sulforhodamine B; format: cell-based, human; details: for Percent inhibition ± SEM at 0.1 μM on Hela cells / Percent inhibition ± SEM at 1 μM on Hela cells / Percent inhibition ± SEM at 10 μM on Hela cells: up to 48 h
In short: as §2

[2] = target: calf intestine alkaline phosphatase (CIAP); assay: Alkaline phosphatase inhibition, spectrophotometric p-NPP assay; format: biochemical; details: read-out: Ki ± SEM CIAP; pH 9.5, p-NPP substrate, SEM of 3 experiments
In short: as §1

## c1ccc([C@H]2CN3CCSC3=N2)cc1 [Levamisole, reference compound]
[1]; read-out: Percent inhibition of TNAP
  inhibition at 100 µM: 71%

## CC[C@]1(O)C[C@H]2CN(CCc3c([nH]c4ccccc34)[C@@](C(=O)OC)(c3cc4c(cc3OC)N(C=O)[C@H]3[C@@](O)(C(=O)OC)[C@H](OC(C)=O)[C@]5(CC)C=CCN6CC[C@]43[C@@H]65)C2)C1 [VCN, vincristine, reference compound]
Vero cells; Chlorocebus sabaeus, Vero, 48 h, read-out: Percent inhibition ± SEM at 10 μM on vero cells
  inhibition at 10 µM: 10 ± 4%
HeLa cells; Homo sapiens, HeLa, 48 h, read-out: Percent inhibition ± SEM at 10 μM on Hela cells
  inhibition at 10 µM: 72 ± 7%

## (NH4)14[NaP5W30O110]·31H2O
Vero cells
  Percent inhibition ± SEM at 10 μM on vero cells: 15 ± 6%
[2]
  Ki: 921 ± 6 nM
[1]
  Ki: 1110 ± 36 nM
HeLa cells
  Percent inhibition ± SEM at 0.1 μM on Hela cells: 54 ± 6%
  Percent inhibition ± SEM at 1 μM on Hela cells: 62 ± 13%
  Percent inhibition ± SEM at 10 μM on Hela cells: 74 ± 10%

## Na6[TeW6O24]·22H2O
Vero cells
  Percent inhibition ± SEM at 10 μM on vero cells: 16 ± 8%
[2]
  Ki: 520 ± 13 nM
[1]
  Ki: 45.4 ± 11.3 nM
HeLa cells
  Percent inhibition ± SEM at 0.1 μM on Hela cells: 53 ± 12%
  Percent inhibition ± SEM at 1 μM on Hela cells: 62 ± 10%
  Percent inhibition ± SEM at 10 μM on Hela cells: 69 ± 10%

## Na6[V10O28]·18H2O
Vero cells
  Percent inhibition ± SEM at 10 μM on vero cells: 16 ± 3%
[2]
  Ki: 79.1 ± 2.3 nM
[1]
  Ki: 169 ± 21 nM
HeLa cells
  Percent inhibition ± SEM at 0.1 μM on Hela cells: 49 ± 11%
  Percent inhibition ± SEM at 1 μM on Hela cells: 57 ± 13%
  Percent inhibition ± SEM at 10 μM on Hela cells: 66 ± 15%

— article PMC5598103 (Toxicology Reports, 2014)
